In ChEMBL document CHEMBL2062449, “Eco-friendly synthesis and biological evaluation of substituted pyrano[2,3-c]pyrazoles” (Bioorg Med Chem Lett, 2012):
Converted amounts (≈) assume the structure as drawn.

Tests used:
Staphylococcus aureus [1] = experiment: Antibacterial activity against Staphylococcus aureus at […] after 24 hrs by agar diffusion method; assay type: functional
Summary of the method: (§1)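 Single-concentration antibacterial screen at 100 μg/50 μL per test against the standard bacterial strains.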

Bacillus subtilis [2] = experiment: Antibacterial activity against Bacillus subtilis at […] after 24 hrs by agar diffusion method; assay type: functional; summary of the method: as §1
Escherichia coli [3] = experiment: Antibacterial activity against Escherichia coli at […] after 24 hrs by agar diffusion method; assay type: functional; summary of the method: as §1
Pseudomonas aeruginosa [4] = experiment: Antibacterial activity against Pseudomonas aeruginosa at 100 ug/[…] after 24 hrs by agar diffusion method; assay type: functional; summary of the method: as §1
Staphylococcus aureus [5] = experiment: Antibacterial activity against Staphylococcus aureus after 18 to 24 hrs by broth microdilution method; assay type: functional
Bacillus subtilis [6] = experiment: Antibacterial activity against Bacillus subtilis after 18 to 24 hrs by broth microdilution method; assay type: functional
Escherichia coli [7] = experiment: Antibacterial activity against Escherichia coli after 18 to 24 hrs by broth microdilution method; assay type: functional
Pseudomonas aeruginosa [8] = experiment: Antibacterial activity against Pseudomonas aeruginosa after 18 to 24 hrs by broth microdilution method; assay type: functional
MCF7 [9] = experiment: Cytotoxicity against estrogen receptor-positive human MCF7 cells assessed as inhibition of cell proliferation at 1 ug/ml after 24 hrs by MTT assay; assay type: functional; settings: MCF7, 24 h
Summary of the method: (§2)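 MTT assay on MCF-7 human breast cancer cells, Taxol as reference; percentage inhibition of cell proliferation read at graded concentrations from 0.1 to 50 μg/mL (typically five or six levels per compound); IC50 in μg/mL derived from the inhibition series.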

MCF7 [10] = experiment: Cytotoxicity against estrogen receptor-positive human MCF7 cells assessed as inhibition of cell proliferation at 5 ug/ml after 24 hrs by MTT assay; assay type: functional; settings: MCF7, 24 h; summary of the method: as §2
MCF7 [11] = experiment: Cytotoxicity against estrogen receptor-positive human MCF7 cells assessed as inhibition of cell proliferation at 10 ug/ml after 24 hrs by MTT assay; assay type: functional; settings: MCF7, 24 h; summary of the method: as §2
MCF7 [12] = experiment: Cytotoxicity against estrogen receptor-positive human MCF7 cells assessed as inhibition of cell proliferation at 25 ug/ml after 24 hrs by MTT assay; assay type: functional; settings: MCF7, 24 h; summary of the method: as §2
MCF7 [13] = experiment: Cytotoxicity against estrogen receptor-positive human MCF7 cells assessed as inhibition of cell proliferation at 50 ug/ml after 24 hrs by MTT assay; assay type: functional; settings: MCF7, 24 h; summary of the method: as §2
MCF7 [14] = experiment: Cytotoxicity against estrogen receptor-positive human MCF7 cells assessed as inhibition of cell proliferation after 24 hrs by MTT assay; assay type: functional, cell-based; summary of the method: as §2
Rattus norvegicus [15] = experiment: Antiinflammatory activity in Wistar rat assessed as protection against carrageenan-induced paw edema at 100 mg/kg, po administered 1 hr before carrageenan challenge measured after 30 mins; assay type: functional
Rattus norvegicus [16] = experiment: Antiinflammatory activity in Wistar rat assessed as protection against carrageenan-induced paw edema at 100 mg/kg, po administered 1 hr before carrageenan challenge measured after 1 hr; assay type: functional
Rattus norvegicus [17] = experiment: Antiinflammatory activity in Wistar rat assessed as protection against carrageenan-induced paw edema at 100 mg/kg, po administered 1 hr before carrageenan challenge measured after 2 hrs; assay type: functional
Rattus norvegicus [18] = experiment: Antiinflammatory activity in Wistar rat assessed as protection against carrageenan-induced paw edema at 100 mg/kg, po administered 1 hr before carrageenan challenge measured after 3 hrs; assay type: functional
Rattus norvegicus [19] = experiment: Antiinflammatory activity in Wistar rat assessed as protection against carrageenan-induced paw edema at 100 mg/kg, po administered 1 hr before carrageenan challenge measured after 4 hrs; assay type: functional
[20] = Homo sapiens, MCF7, 24 h, read-out: IC50

| Compound | inhibition zone (IZ) (Staphylococcus aureus [1]) [mm] | inhibition zone (IZ) (Bacillus subtilis [2]) [mm] | inhibition zone (IZ) (Escherichia coli [3]) [mm] | inhibition zone (IZ) (Pseudomonas aeruginosa [4]) [mm] | MIC (Staphylococcus aureus [5]) [µg/mL] | MIC (Bacillus subtilis [6]) [µg/mL] | MIC (Escherichia coli [7]) [µg/mL] | MIC (Pseudomonas aeruginosa [8]) [µg/mL] | inhibition at 1 µg/mL (MCF7 [9]) [%] | inhibition at 5 µg/mL (MCF7 [10]) [%] | inhibition at 10 µg/mL (MCF7 [11]) [%] | inhibition at 25 µg/mL (MCF7 [12]) [%] | inhibition at 50 µg/mL (MCF7 [13]) [%] | IC50 (MCF7 [14]; [20]) [µg/mL] | Activity (Rattus norvegicus [15]) [%] | Activity (Rattus norvegicus [16]) [%] | Activity (Rattus norvegicus [17]) [%] | Activity (Rattus norvegicus [18]) [%] | Activity (Rattus norvegicus [19]) [%] | IC50 (MCF7 [14]; mcf7) [nM] |
| --- | --- | --- | --- | --- | --- | --- | --- | --- | --- | --- | --- | --- | --- | --- | --- | --- | --- | --- | --- | --- |
| Cc1nn(-c2ccccc2)c2c1C(c1cccc(Oc3nc(Cl)c(Cl)cc3Cl)c1)C(C#N)=C(N)O2 (configuration not stated) | 16 | 15 | 14 | 16 | 6.25 (≈ 11.9 µM) | 6.25 (≈ 11.9 µM) | 12.5 (≈ 23.8 µM) | 6.25 (≈ 11.9 µM) |  |  |  |  |  |  |  |  |  |  |  |  |
| Cc1[nH]nc2c1C(c1ccc(C3C(C#N)=C(N)Oc4n[nH]c(C)c43)cc1)C(C#N)=C(N)O2 (configuration not stated) |  |  |  |  |  |  |  |  | 11.4 | 23.4 | 24.4 | 24.8 | 26.7 |  |  |  |  |  |  |  |
| Cc1[nH]nc2c1C(c1c(F)c(F)c(F)c(F)c1F)C(C#N)=C(N)O2 (configuration not stated) | 18 | 15 | 14 | 15 | 3.12 (≈ 9.13 µM) | 3.12 (≈ 9.13 µM) | 1.56 (≈ 4.56 µM) | 1.56 (≈ 4.56 µM) | 1.1 | 6.96 | 16.2 | 45.1 | 65.6 | 45.5 |  |  |  |  |  |  |
| Cc1[nH]nc2c1C(c1cccnc1)C(C#N)=C(N)O2 (configuration not stated) |  |  |  |  |  |  |  |  | 0.41 | 10.1 | 16.3 | 25.2 | 75 | 35.4 |  |  |  |  |  |  |
| O=C(O)c1cn(C2CC2)c2cc(N3CCNCC3)c(F)cc2c1=O [CIPROFLOXACIN] |  |  |  |  | 1.56 (≈ 4.71 µM) | 1.56 (≈ 4.71 µM) |  | 1.56 (≈ 4.71 µM) |  |  |  |  |  |  |  |  |  |  |  |  |
| Cc1[nH]nc2c1C1(C(=O)Nc3ccccc31)C(C#N)=C(N)O2 (configuration not stated) | 13 | 11 | 12 | 10 |  |  |  |  | -1.26 | -3.16 | 0.51 | -5.9 | -4.93 |  | 23.5 | 36.1 | 54.7 | 69.8 | 51.6 |  |
| Cc1nn(-c2ccccc2)c2c1C(c1ccccc1)C(C#N)=C(N)O2 (configuration not stated) | 6 | 8 | 14 | 9 |  |  |  |  | 1.67 | 22.4 | 26.9 | 55.5 | 84.1 | 25.8 | 11.7 | 27.7 | 42.4 | 53.7 | 48.3 |  |
| COc1ccc(C2C(C#N)=C(N)Oc3c2c(C)nn3-c2ccccc2)cc1 (configuration not stated) | 5 | 4 | 10 | 6 |  |  |  |  | 0.76 | 4.19 | 8.99 | 11.6 | 30 |  | 11.7 | 25 | 39.7 | 52.6 | 45 |  |
| Cc1nn(-c2ccccc2)c2c1C(c1ccc(O)cc1)C(C#N)=C(N)O2 (configuration not stated) | 15 | 17 | 16 | 15 | 6.25 (≈ 18.1 µM) | 6.25 (≈ 18.1 µM) | 12.5 (≈ 36.3 µM) | 3.12 (≈ 9.07 µM) | 2.1 | 5.96 | 22.9 | 30.8 | 50.2 | 47.5 | 11.7 | 30.5 | 43.8 | 56.9 | 50.5 |  |
| Cc1ccc(C2C(C#N)=C(N)Oc3[nH]nc(C)c32)cc1 (configuration not stated) | 10 | 10 |  | 15 |  |  |  |  |  |  |  |  |  |  |  |  |  |  |  |  |
| CC(C)Cc1ccc(C(C)C(=O)O)cc1 (configuration not stated) [IBUPROFEN] |  |  |  |  |  |  |  |  |  |  |  |  |  |  | 38 | 41.6 | 52.7 | 72.3 | 64.4 |  |
| Cc1[nH]nc2c1C(c1ccc(O)cc1)C(C#N)=C(N)O2 (configuration not stated) | 13 |  | 15 | 15 |  |  |  |  |  |  |  |  |  |  |  |  |  |  |  |  |
| Cc1nn(-c2ccccc2)c2c1C1(C(=O)Nc3ccccc31)C(C#N)=C(N)O2 (configuration not stated) | 14 | 19 | 21 | 15 | 3.12 (≈ 8.46 µM) | 3.12 (≈ 8.46 µM) | 3.12 (≈ 8.46 µM) | 6.25 (≈ 16.9 µM) | 19.3 | 26.6 | 40.3 | 64.6 | 86.5 | 16.8 | 23.5 | 25 | 46.5 | 68.8 | 47.2 |  |
| Cc1[nH]nc2c1C(c1cccc(Oc3nc(Cl)c(Cl)cc3Cl)c1)C(C#N)=C(N)O2 (configuration not stated) | 16 | 21 | 23 | 15 | 6.25 (≈ 13.9 µM) | 6.25 (≈ 13.9 µM) | 3.12 (≈ 6.96 µM) | 6.25 (≈ 13.9 µM) | 0.41 | 16.3 | 34.6 | 42.4 | 50.1 | 42.8 | 23.5 | 47.2 | 64.3 | 70.9 | 53.8 |  |
| Cc1nn(-c2ccccc2)c2c1C(c1ccc([N+](=O)[O-])cc1)C(C#N)=C(N)O2 (configuration not stated) | 8 | 7 | 15 | 8 |  |  |  |  | 2.04 | 12.5 | 30.8 | 85.5 | 96.4 | 15.1 |  |  |  |  |  |  |
| Cc1[nH]nc2c1C1(C(C#N)=C(N)O2)c2ccccc2-c2ccccc21 | 10 | 10 | 10 | 17 |  |  |  |  |  |  |  |  |  |  |  |  |  |  |  |  |
| Cc1nn(-c2ccccc2)c2c1C1(C(C#N)=C(N)O2)c2ccccc2-c2ccccc21 | 12 | 11 | 13 | 16 |  |  |  |  |  |  |  |  |  |  | 23.5 | 30.5 | 45.2 | 65.5 | 56.6 |  |
| CC(=O)O[C@H]1C(=O)[C@@]2(C)[C@H]([C@H](OC(=O)c3ccccc3)[C@]3(O)C[C@H](OC(=O)[C@H](O)[C@@H](NC(=O)c4ccccc4)c4ccccc4)C(C)=C1C3(C)C)[C@]1(OC(C)=O)CO[C@@H]1C[C@@H]2O [PACLITAXEL] |  |  |  |  |  |  |  |  |  |  |  |  |  |  |  |  |  |  |  | 15 |
| Cc1nn(-c2ccccc2)c2c1C(c1cccc(Oc3ccccc3)c1)C(C#N)=C(N)O2 (configuration not stated) | 15 |  | 18 |  | 3.12 (≈ 7.43 µM) | 6.25 (≈ 14.9 µM) | 6.25 (≈ 14.9 µM) | 3.12 (≈ 7.43 µM) |  |  |  |  |  |  |  |  |  |  |  |  |
